PMC12778361 (Chemical Science, 2025)
Where two headings read alike, the source gives them in different places.

Experiments:
[1] = 1 M HCl, 298 K; cited from earlier work
[2] = T1-weighted phantom images at 7 T in mouse serum and PBS; type: physicochemical; conditions: 25 °C, 0.3 mM in mouse serum
How it was run: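 T1-weighted phantoms of Gd3+ complex in mouse blood serum were imaged at 7 T. A clinical Gd3+ agent and serum alone served as comparators. A spin echo sequence was used, TE = 10 ms, TR = 400 ms, and signal intensities were read.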

[3] = cited from earlier work

| Structure (SMILES) | kobs dissociation rate constant [1] [s⁻¹] | t1/2 dissociation half-life [1] [min] | signal intensity, T1-weighted phantom [2] | r1 relaxivity ([3]; 20 MHz, 25 °C) [mM⁻¹ s⁻¹] | kex^298 water exchange rate ([3]; SAP isomer) | ΔH≠ ([3]; SAP isomer) [kcal/mol] | ΔS≠ ([3]; SAP isomer) | kex^298 water exchange rate ([3]; TSAP isomer) | ΔH≠ ([3]; TSAP isomer) [kcal/mol] | τR^298 rotational correlation time [3] [ps] |
| --- | --- | --- | --- | --- | --- | --- | --- | --- | --- | --- |
| O=C([O-])CN1CCNCCN(CC(=O)[O-])CCN(CC(=O)[O-])CC1.[Gd+3] [GdDO3A] | 0.023 | 0.5 | – | – | – | – | – | – | – | – |
| O=C([O-])CN1CCN(CC(=O)[O-])CCN(CC(=O)O)CCN(CC(=O)[O-])CC1.[Gd+3] [GdDOTA] | 1.8e-06 | 6418 | 3.97 × 10^4 | – | – | – | – | – | – | – |
| CC(O)CN1CCN(CC(=O)[O-])CCN(CC(=O)[O-])CCN(CC(=O)[O-])CC1.[Gd+3] (centres unmarked) [GdHPDO3A] | 0.00026 | 44 | – | 4.6 | 1.56 10^6 s^−1 | 12.7 | +52 kJ mol^−1 K^−1 | 112 10^6 s^−1 | 3.59 | 65 |
